Experimental data from publication PMC4931879 (The Journal of Pharmacology and Experimental Therapeutics, 2016).
Each block holds one compound with its values, some of them ahead of it.

What was measured:
[1] = system: Aβx-42 in H4-APPsw cell cultures; assay: Automated multiplex HTRF assay, Aβx-42 in H4-APPsw cell cultures; type: cell-based
Method in brief: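 H4-APPsw cultures treated overnight, 1 pM to 50 μM. Aβx-42 and Aβ1-x were read together in an automated HTRF multiplex; the Aβx-42 detection pairing includes monoclonal 4G8. Concentrations came from synthetic-peptide calibration curves (quadratic fit). Seven independent assays; IC50 for Aβx-42 and maximum percent inhibition for Aβ1-x, given with standard deviations.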

[2] = system: Aβ1-42, Aβ1-40, Aβ1-38 and Aβ1-37 in H4-APPsw cell cultures; type: cell-based; details: overnight
Method in brief: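 H4-APPsw cultures incubated overnight with test compound at 0.46 to 333 nM, with 0.1% DMSO vehicle and a γ-secretase inhibitor reference at 1 μM. Aβ1-42, Aβ1-40, Aβ1-38 and Aβ1-37 were measured by Meso Scale 4-plex immunoassay. Concentrations came from on-plate synthetic-peptide calibration curves (quadratic fit), in pM corrected for dilution. Two replicate wells, standard error shown.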

[3] = Distribution into rat brain after oral administration; type: in vivo, rats; details: 10 mg/kg oral
Method in brief: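 Rats dosed orally at 10 mg/kg in PEG400/Solutol/TPGS (90:5:5 w/w/w). n = 3 per time point, sampled at 1, 4, 8 and 24 h. Jugular blood collected into EDTA and centrifuged at 4°C (1500–2000 × g). Brain blotted, weighed and homogenized in 4 volumes of PBS; cerebellum analysed. Samples stored at −20°C, then LC-MS/MS. Brain-to-plasma ratios per time point and brain/plasma AUC ratio.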

[4] = system: Aβ1-x in H4-APPsw cell cultures; assay: Automated multiplex HTRF assay, Aβ1-x in H4-APPsw cell cultures; type: cell-based; details: read-out: Aβ1-x maximum inhibition, H4-APPsw cell cultures, overnight, at 50 μM; ± standard deviation
[5] = system: CSF Aβ peptides; assay: CSF Aβ peptides in healthy human subjects after a single 900-mg oral dose; type: in vivo
Method in brief: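 Placebo-controlled, double-blind single-dose panel of 15 healthy young men and women of non-child-bearing potential. Single 900-mg oral dose or placebo, given fasted. CSF collected via indwelling lumbar catheter at −1, 0, 2, 4, 6, 8, 12, 15, 18 and 24 h. Aβ1-42/40/38 measured by Meso Scale 3-plex; Aβ1-37 by 26D6/Aβ1-37-selective polyclonal ELISA; Aβ1-x by 4G8/26D6-HRP ELISA.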

[6] = system: Aβ1-42; assay: PK/PD across species: Aβ1-42 trough versus plasma exposure; type: in vivo; details: nonlinear fit of the entire data set: rat, dog, monkey, human
Method in brief: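 CSF Aβ1-42 trough (lowest level after dosing) plotted against plasma AUC and Cmax. Values were per individual human subject and per dose in individual dogs and monkeys. Rats used group means, with troughs for both brain and CSF, drawn from the IV study plus two further time courses. A nonlinear fit of the pooled data gave the exposure at 50% inhibition.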

[7] = Plasma exposure in rats after single intravenous doses; type: in vivo, Sprague-Dawley rats; details: rat, intravenous 1, 5, 10 mg/kg
Method in brief: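 Same IV rat study: fasted females, 1, 5 or 10 mg/kg in PEG400/ethanol/Solutol, n = 4 per time point from 10 min to 24 h. Blood taken by cardiac puncture into EDTA for plasma. Plasma deproteinized and extracted with acetonitrile, then analysed by UPLC-MS/MS (C18 column at 60°C); quantitation range 10–5000 nM.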

[8] = system: CSF Aβ peptides; assay: CSF Aβ peptides in dogs after single oral doses; type: in vivo, beagle dogs; details: dog
Method in brief: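 Male beagles, about 1 year old, 8–11 kg, with indwelling lumbar catheters; CSF sampled while conscious and lightly restrained. Fasted 16 h before dosing, fed 4 h after. Four dogs in a randomized crossover with 1-week washout: oral 2, 5 or 30 mg/kg or vehicle. CSF taken predose and up to 72 h, spun at 1330 × g for 10 min at 4°C. Aβ1-42/40/38/37 measured by Meso Scale 4-plex; the four were also summed.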

[9] = 14-day daily oral dose safety assessment in rats; type: in vivo; details: for AUC at 14 days: rat, in vivo, po, 100 mg/kg
Method in brief: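 Safety study in male and female rats given daily oral doses of 10, 30 or 100 mg/kg for 14 days; plasma AUC determined on day 14.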

[10] = system: Notch3; assay: Cell-based transcriptional reporter assay, Notch3; details: read-out: Notch3 IC50
[11] = system: Aβ peptides in H4-APPsw cell cultures; type: cell-based; details: overnight, 100 nM
Method in brief: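 H4-APPsw cultures incubated overnight with 0.1% DMSO or test compound at 100 nM. Aβ peptides were immunoprecipitated and analysed by MALDI mass spectrometry. Peaks were assigned by expected mass, referenced to an equimolar mix of synthetic peptides including [14N]Aβ1-40.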

[12] = system: Notch1; assay: Cell-based transcriptional reporter assay, Notch1; details: read-out: Notch1 IC50
[13] = system: brain Aβ peptides; assay: Brain Aβ peptides in rats after single intravenous doses; type: in vivo, Sprague-Dawley rats; details: rat
Method in brief: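 Female Sprague-Dawley rats, 10–12 weeks old, fasted from 16 h before to 4 h after dosing. Given IV 1, 5 or 10 mg/kg or vehicle (PEG400/ethanol/Solutol HS 15, 93:5:2 w/w/w; 1.5 ml/kg) in randomized order. n = 4 per time point, killed by CO2 at 10 min, 30 min, and 1, 3, 7, 12 and 24 h. Brain without cerebellum frozen in liquid nitrogen. Aβ1-42/40/38/37 measured by singleplex ELISAs; Aβ1-x by 4G8/252Q6-HRP ELISA; compared with vehicle.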

[14] = system: Aβ1-42 in H4-APPsw cell cultures; assay: Aβ1-42 immunoassay; type: cell-based; details: read-out: Aβ1-42 IC50
Method in brief: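 Overnight exposure of H4-APPsw cultures, 10 pM to 10 μM. Aβ1-42 and Aβ1-40 were measured in parallel from the same cultures by automated HTRF immunoassays. Concentrations came from synthetic-peptide calibration curves (quadratic fit). Three independent assays; IC50 given with standard deviation.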

[15] = system: amyloid-β precursor protein C-terminal fragment; assay: APP C-terminal fragment accumulation in rat brain; type: in vivo, rats; details: 30 mg/kg oral, 8 or 12 hours
[16] = system: CSF Aβ peptides; assay: CSF Aβ peptides in monkeys after single intravenous doses; type: in vivo, cynomolgus monkeys; details: monkey
[17] = Plasma exposure in monkeys after single intravenous doses; type: in vivo, cynomolgus monkeys; details: monkey, intravenous 5 or 15 mg/kg
Method in brief: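 Crossover in four lumbar-catheterized male cynomolgus monkeys given IV 5 or 15 mg/kg or vehicle. Blood drawn at 1, 2, 3, 4, 5 and 30 min and at 1, 2, 4, 7, 10, 24 and 48 h. Samples kept on ice and centrifuged at 2880 × g for 10 min; plasma kept for compound levels.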

[18] = system: Aβ1-42 levels in cerebrospinal fluid; details: clinical trials, even at high doses; ref Galasko et al., 2007; cited from earlier work
[19] = 30 mg/kg oral, 24 hours after dose
[20] = single intravenous dose 1, 5 or 10 mg/kg
[21] = intravenous, 12–24 hours after the 30-mg/kg dose (so in the source)

Compound: C[C@H](c1ccc(F)cc1CCCC(=O)O)N(c1cc(F)ccc1F)S(=O)(=O)c1ccc(Cl)cc1 [BMS-299897, (R)-4-(2-(1-((4-chloro-N-(2,5-difluorophenyl)phenyl)sulfonamido)ethyl)-5-fluorophenyl)butanoic acid, reference compound]
- Reduction of Aβx-42 versus Aβ1-x in the multiplex assays (relative potency) ([1]; H4-APPsw cell cultures, overnight, 1 pM to 50 μM): approximately equal potency
- Effect on production of Aβ1-42, Aβ1-40, Aβ1-38 and Aβ1-37 ([2]; 1 μM): inhibited production of all four Aβ peptides

- Brain penetration [3]: moderate brain penetration
- IC50 ([1]; read-out: Aβx-42 IC50): 5.5 nM
- Concentrations in blood plasma, dose proportionality [7]: dose-proportional
- IC50 [10]: ~1000 nM
- IC50 [12]: ~1000 nM
- IC50 [14]: 6.6 nM
Compound: CNc1nc(Nc2ccc(-n3cnc(C)n3)c(OC)c2)nc2c1CC[C@H]2c1ccc(F)cc1 [BMS-932481, (S)-7-(4-fluorophenyl)-N2-(3-methoxy-4-(3-methyl-1H-1,2,4-triazol-1-yl)phenyl)-N4-methyl-6,7-dihydro-5H-cyclopenta[d]pyrimidine-2,4-diamine]
- inhibition at 50 µM [4]: ≤ 30%
- CSF Aβ1-37 increase [5]: ca. 12 fold
- CSF Aβ1-40 change [5]: decrease
- CSF Aβ1-42, level relative to predose ([5]; after 24 hours): 50 % of predose levels
- CSF Aβ1-38 increase ([5]; gradual increase): about 2 fold
- CSF Aβ1-x transient increase ([5]; the same increase in the placebo group): approximately 40%
- Plasma AUC at 50% inhibition (Aβ1-42 trough) [6]: 11 μM⋅h
- CSF Aβ1-37 maximal increase ([8]; 30 mg/kg oral): 5 fold
- CSF Aβ1-40 maximum reduction [8, 19]: ca. 65%
- CSF Aβ1-42 maximum reduction [8, 19]: ca. 65%
- Effect on the sum of the four CSF Aβ peptides ([8]; oral 2, 5 or 30 mg/kg): little, if any, effect
- AUC at 14 days ([9]; female): 508 µM·h
- AUC at 14 days ([9]; male): 892 µM·h
- Histologic changes suggestive of Notch inhibition ([9]; rat, 10, 30 or 100 mg/kg daily oral for 14 days, any dose level): no histologic changes suggestive of Notch inhibition
- Effect on the overall level of Aβ ([2]; 0.46 to 333 nM): little if any effect
- Aβ1-42 and Aβ1-40 detected by IP-MALDI mass spectroscopy [11]: no Aβ1-42 or Aβ1-40 was detected
- Sum of brain Aβ1-42, Aβ1-40, Aβ1-38 and Aβ1-37 concentrations, change ([13]; intravenous 1, 5 or 10 mg/kg): no significant changes
- Brain Aβ1-x change ([13]; intravenous, any dose or time point): no significant changes
- Brain Aβ1-37 maximal increase [13, 20]: ca. 6 fold
- Brain Aβ1-38 maximal increase [13, 20]: ca. 2 fold
- Brain Aβ1-40 maximum reduction relative to vehicle-treated rats [13, 20]: about 75%
- Brain Aβ1-42 maximum reduction relative to vehicle-treated rats [13, 20]: about 75%
- Effect on APP C-terminal fragment accumulation in brain [15]: no effect

- Concentrations in blood plasma, dose proportionality [17]: dose-proportional
Compound: Cc1ncn(-c2ccc3cc2OC/C=C\CNc2nc(nc4c2CC[C@H]4c2ccc(Cl)cc2F)N3)n1 [BMS-986133, (S,Z)-17-(4-chloro-2-fluorophenyl)-34-(3-methyl-1H-1,2,4-triazol-1-yl)-16,17-dihydro-15H-4-oxa-2,9-diaza-1(2,4)-cyclopenta[d]pyrimidina-3(1,3)-benzenacyclononaphan-6-ene]
- Effect on CSF Aβ1-x or the sum of the four Aβ peptides ([16]; intravenous 5 or 15 mg/kg): little, if any, effect
- CSF Aβ1-40 maximum reduction [16, 21]: ca. 75%
- CSF Aβ1-42 maximum reduction [16, 21]: ca. 75%

Compound: CC(C(=O)O)c1ccc(-c2ccccc2)c(F)c1 (stereo not drawn) [flurbiprofen]
- Effect on Aβ1-42 levels in cerebrospinal fluid [18]: no effect
